Reference: PMC8114186 (ChemMedChem, 2020)
Read-outs that look alike come from different tables or passages of the source. Marks after values point to notes of the source that are not given here.

What was measured:
NDM-1 = NDM-1 (Klebsiella pneumoniae, UniProt C7C422); experiment: In vitro inhibition of NDM-1-catalyzed turnover of nitrocefin; format: biochemical
Outline: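 Purified NDM-1 enzyme, identity and purity confirmed by ESI-MS. Test compound serially diluted in 50 mM HEPES, pH 7.2, and preincubated with 1 nM NDM-1 for 10 min at rt. Nitrocefin (20 µM) then added; absorbance at 492 nm followed over 30 min at rt. Slopes normalized to each compound's maximum slope, plotted against log concentration; IC50 and confidence intervals from curve fit.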

[1] = test system: E. coli UTI89 expressing NDM-1; format: cell-based
[2] = test system: E. coli MG1655 expressing NDM-1; format: cell-based
[3] = E. coli MG1655, 100 μM compound

Chain of NDM-1 (C7C422 29-270, looked up, species assumed): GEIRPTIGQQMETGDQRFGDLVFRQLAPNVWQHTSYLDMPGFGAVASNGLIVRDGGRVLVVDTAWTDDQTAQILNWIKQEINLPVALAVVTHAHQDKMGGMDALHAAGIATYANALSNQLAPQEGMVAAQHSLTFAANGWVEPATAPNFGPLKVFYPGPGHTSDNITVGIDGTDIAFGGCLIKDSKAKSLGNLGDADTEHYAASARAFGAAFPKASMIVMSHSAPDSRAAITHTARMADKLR

O=C(O)c1cccc2oc(-c3cc4ccccc4cc3O)nc12 [Compound 6, 2-(3-hydroxynaphthalen-2-yl)benzoxazole-4-carboxylic acid] gave an IC50 (NDM-1) of 9.8 µM.

With O=C(O)c1cccc2oc(-c3ccc4cc(OCc5ccccc5)ccc4c3O)nc12 [Compound 9, 2-(6-benzyloxy-1-hydroxynaphthalen-2-yl)benzoxazole-4-carboxylic acid] the “Reduction of the MIC of meropenem” value ([1]; E. coli UTI89, 25 μM compound) was “at least 4 fold”, the “Decrease of the MIC of meropenem” value ([1]; E. coli UTI89, 100 μM compound) was “at least 16 fold” and the “Antibacterial activity of compound on its own” value ([1]; E. coli UTI89, 200 μM, no meropenem) was “did not show any antibacterial activity”. The “Meropenem MIC” value ([1]; E. coli UTI89, meropenem + 25 μM compound) was 4–8^[a] μg/mL, the “Meropenem MIC” value ([1]; E. coli UTI89, meropenem + 50 μM compound) was at most 0.5 µg/mL and the “Meropenem MIC” value ([1]; E. coli UTI89, meropenem + 200 μM compound) was at most 0.5 µg/mL. The “Reduction of the MIC of meropenem” value ([2]; E. coli MG1655, 25 μM compound) was “at least 4 fold”, the “Decrease of the MIC of meropenem” value [2, 3] was “at least 16 fold” and the “Antibacterial activity of compound on its own” value ([2]; E. coli MG1655, 200 μM, no meropenem) was “did not show any antibacterial activity”. The “Meropenem MIC” value ([2]; E. coli MG1655, meropenem + 25 μM compound) was 16 µg/mL, the “Meropenem MIC” value ([2]; E. coli MG1655, meropenem + 50 μM compound) was 1–4^[a] μg/mL and the “Meropenem MIC” value ([2]; E. coli MG1655, meropenem + 200 μM compound) was at most 0.5 µg/mL.

With C[C@@H](O)[C@H]1C(=O)N2C(C(=O)O)=C(S[C@@H]3CN[C@H](C(=O)N(C)C)C3)[C@H](C)[C@H]12 [Meropenem, reference compound] the “Meropenem MIC” value ([1]; E. coli UTI89, meropenem alone) was over 64 µg/mL, the MIC ([1]; Escherichia coli, read-out: Meropenem MIC, E. coli UTI89, meropenem alone) was at least 64 µg/mL and the “Meropenem MIC” value ([2]; E. coli MG1655, meropenem alone) was 64 µg/mL.

For O=C(O)c1cccc2oc(-c3c(O)ccc4ccccc34)nc12 [Compound 7, 2-(2-hydroxynaphthalen-1-yl)benzoxazole-4-carboxylic acid], the “Restoration of meropenem susceptibility” value ([1]; E. coli UTI89, 100 μM compound) was “failed to restore meropenem susceptibility”, the “Meropenem MIC” value ([1]; E. coli UTI89, meropenem + 100 μM compound) was 64 µg/mL and the IC50 (NDM-1) was 8.5 µM. The “Restoration of meropenem susceptibility” value [2, 3] was “failed to restore meropenem susceptibility” and the “Meropenem MIC” value ([2]; E. coli MG1655, meropenem + 100 μM compound) was 64 µg/mL.

In the case of O=C(O)c1cccc2oc(-c3ccc4c(OCc5ccccc5)cccc4c3O)nc12 [Compound 10, 2-(5-benzyloxy-1-hydroxynaphthalen-2-yl)benzoxazole-4-carboxylic acid], the IC50 (NDM-1) is reported as over 40 µM and the “Inhibitory activity against NDM-1 (in words)” value (NDM-1) is reported as “lack of inhibitory activity”.

With O=C(O)c1cccc2oc(-c3ccc4ccc(OCc5ccccc5)cc4c3O)nc12 [Compound 8, 2-(7-benzyloxy-1-hydroxynaphthalen-2-yl)benzoxazole-4-carboxylic acid] the “Decrease of the MIC of meropenem” value ([1]; E. coli UTI89, 100 μM compound) was “at least 16 fold”, the IC50 (NDM-1) was 2.3 µM and the “Decrease of the MIC of meropenem” value [2, 3] was “at least 16 fold”.

For O=C(O)c1cccc2oc(-c3ccc4ccccc4c3O)nc12 [Compound 5, 2-(1-hydroxynaphthalen-2-yl)benzoxazole-4-carboxylic acid], the “Decrease of the MIC of meropenem” value ([1]; E. coli UTI89, 100 μM compound) was “at least 16 fold”, the IC50 (NDM-1) was 0.74 µM and the “Decrease of the MIC of meropenem” value [2, 3] was “at least 16 fold”.
